Laboratory results as given in article PMC4955407 (Journal of medicinal chemistry, 2015).

Legend:
c-Myc–Max(S)/DNA complex = c-Myc–Max(S)/DNA complex (Homo sapiens, UniProt P01106); assay: EMSA, disruption of c-Myc–Max; assay type: biochemical; details: 100 µM compound, n = 1
Procedure, shortened: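 His6-tagged proteins were expressed in E. coli BL21DE3(pLysS) with IPTG induction and purified on Ni-NTA under 8 M urea. The tag was removed with TEV protease, giving >95% purity. Each protein at 30 nM was mixed with 30 nM HEX-labelled double-stranded oligonucleotide carrying a c-Myc binding site. Complexes were resolved by gel shift.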

c-Myc–Max(S) heterodimer = c-Myc–Max(S) heterodimer (Homo sapiens, UniProt P01106); assay: SPR, c-Myc–Max; assay type: binding
[1] = system: HL60 promyelocytic leukemia cells; assay: Cell cycle analysis, propidium iodide; assay type: cell-based, human; details: HL60, 24 h
[2] = system: H460 large cell lung cancer cells; assay: Neutral lipid quantification, BODIPY-459/503; assay type: cell-based; details: H460, 48 h
Procedure, shortened: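 Sub-confluent H460 cells were treated with test compound for 48 h, then washed, trypsinised and resuspended in PBS. […] was added in PBS at 50 µg/ml, and cells were stained for 30 min at ambient temperature. After three PBS washes, cells were analysed by flow cytometry. Mean fluorescence was expressed as a ratio to untreated controls stained in parallel, from biological triplicates.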

[3] = system: c-Myc-dependent reporter (wt-Myc) in HeLa cells; assay: Luciferase reporter, c-Myc binding sites; assay type: cell-based; details: 6 h
[4] = system: NF-κB reporter in HeLa cells; assay: Luciferase reporter, NF-κB binding sites; assay type: cell-based; details: 6 h
[5] = biological target: c-Myc–Max heterodimers in HL60 cells (Homo sapiens, UniProt P01106); assay: c-Myc–Max co-immunoprecipitation; assay type: cell-based; details: HL60, 6 h
Procedure, shortened: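 About 5 × 10^6 HL60 cells were exposed to test compound or DMSO vehicle for 6 h. Cells were pelleted at 500 × g, washed in ice-cold PBS and lysed in IP buffer, keeping an input aliquot. Max was immunoprecipitated, and precipitates were washed three times. They were run on 10% SDS-PAGE and immunoblotted with anti-Myc monoclonal 9E10 (1:1000).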

Solubility = assay type: physicochemical
U266 = details: read-out: Growth inhibition IC50, U266; U266 myeloma, expresses L-Myc; cited from earlier work
[6] = metabolism of the nitro group; cited from earlier work
Max(L) = Max(L) (Homo sapiens, UniProt P61244 1-160); assay: SPR
[7] = biological target: c-Myc bHLH-ZIP domain;Max(S) (Homo sapiens;Homo sapiens, UniProt P01106-1;P61244-2 353-437;1-151, |); assay: SPR

Chain of c-Myc–Max heterodimers in HL60 cells (P01106 whole entry, one chain of several): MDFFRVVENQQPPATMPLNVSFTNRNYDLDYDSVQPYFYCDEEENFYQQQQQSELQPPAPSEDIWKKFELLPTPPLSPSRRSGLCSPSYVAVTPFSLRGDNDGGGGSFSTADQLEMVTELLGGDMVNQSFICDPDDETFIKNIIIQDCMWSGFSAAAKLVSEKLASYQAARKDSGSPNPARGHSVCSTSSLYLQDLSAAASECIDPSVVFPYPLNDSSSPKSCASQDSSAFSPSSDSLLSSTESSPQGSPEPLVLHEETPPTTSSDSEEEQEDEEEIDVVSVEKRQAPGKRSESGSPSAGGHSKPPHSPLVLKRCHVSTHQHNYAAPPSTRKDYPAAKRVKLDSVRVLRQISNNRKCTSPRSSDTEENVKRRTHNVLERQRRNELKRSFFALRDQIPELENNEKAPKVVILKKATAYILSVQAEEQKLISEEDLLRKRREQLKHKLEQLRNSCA

In the case of `CC(C)COc1cc(C(=O)O)ccc1NC(=O)c1ccc([N+](=O)[O-])c(OCC(C)C)c1` [4aa, 3-Isobutoxy-4-(3-isobutoxy-4-nitrobenzamido)benzoic acid], the “EMSA screening, disruption of c-Myc–Max(S)/DNA binding” value (from here on “EMSA screening, disruption”) (c-Myc–Max(S)/DNA complex) is reported as “potent activity”.

For `CC(C)COc1cc(C(=O)O)ccc1NC(=O)c1ccc([N+](=O)[O-])c(OCc2ccccc2)c1` [4ca, 3-Isobutoxy-4-(3-benzyloxy-4-nitrobenzamido)benzoic acid], the “EMSA screening, disruption” value (c-Myc–Max(S)/DNA complex) was “complete disruption”.

With `CC(C)COc1cc(C(=O)O)ccc1NC(=O)c1ccc([N+](=O)[O-])c(OCc2cccc3ccccc23)c1` [4da, 3-Isobutoxy-4-(3-(naphthalen-1-ylmethoxy)-4-nitrobenzamido)benzoic acid] the “EMSA screening, disruption” value (c-Myc–Max(S)/DNA complex) was “potent activity”, the Kd (c-Myc–Max(S) heterodimer) was roughly 10 µM and the “Kd by SPR, pre-formed heterodimers” value (c-Myc–Max(S) heterodimer; c-Myc–Max(S) heterodimers pre-formed before addition of compound (Figure 4E)) was “somewhat higher Kd”. The Cell cycle arrest [1] was “promoted a G0/G1 arrest”, the Neutral lipid accumulation [2] was “increase in neutral lipid stores” and the “Luciferase activity, wt-c-Myc vector” value [3] was “dose-dependent inhibition of luciferase”. The “Luciferase activity, NF-kB vector” value [4] was “no inhibition of luciferase was observed” and the “c-Myc–Max association by co-IP” value [5] was “remain largely intact”.

In the case of `COC(=O)c1ccc(NC(=O)c2ccc([N+](=O)[O-])c(OC(C)C)c2)c(OCC(C)C)c1` [14ba, Methyl 3-isobutoxy-4-(3-isopropoxy-4-nitrobenzamido)benzoate], the “EMSA screening, disruption” value (c-Myc–Max(S)/DNA complex) is reported as “modest inhibitory activities” and the Solubility (Solubility) is reported as “poor solubilities”.

In the case of `CCc1ccc(/C=C2\SC(=S)NC2=O)cc1` [10058-F4, reference compound], the Cell cycle arrest [1] is listed as “promoted a G0/G1 arrest”, the “c-Myc–Max association by co-IP” value [5] is listed as “abrogated c-Myc’s association with Max” and the IC50 (U266) is listed as roughly 100 µM.

In the case of `O=[N+]([O-])c1ccc(Nc2ccccc2-c2ccccc2)c2nonc12` [compound 2, reference compound], the Neutral lipid accumulation [2] is reported as “increase in neutral lipid stores”, the “Luciferase activity, wt-c-Myc vector” value [3] is reported as “dose-dependent inhibition of luciferase” and the “Luciferase activity, NF-kB vector” value [4] is reported as “no inhibition of luciferase was observed”. For the same molecule, the Half-life [6] was “short half-life”.

In the case of `CC(C)COc1cc(C(=O)O)ccc1NC(=O)c1ccc([N+](=O)[O-])c(OCC(C)C)n1` [compound 15, 3-Isobutoxy-4-(6-isobutoxy-5-nitropicolinamido)benzoic acid], the “EMSA screening, disruption” value (c-Myc–Max(S)/DNA complex) is reported as “complete disruption”.

For `CC(C)COc1nc(C(=O)O)ccc1NC(=O)c1ccc([N+](=O)[O-])c(OCC(C)C)n1` [compound 16, 6-Isobutoxy-5-(6-isobutoxy-5-nitropicolinamido)picolinic acid], the “EMSA screening, disruption” value (c-Myc–Max(S)/DNA complex) was “complete disruption”.

In the case of `CCOC(=O)C(=O)Nc1ccc(C(=O)Nc2ccc(C(=O)O)cc2OCC(C)C)cc1OCC(C)C` [compound 21, 4-(4-(2-Ethoxy-2-oxoacetamido)-3-isobutoxybenzamido)-3-isobutoxybenzoic acid], the “EMSA screening, disruption” value (c-Myc–Max(S)/DNA complex) is reported as “complete disruption”.

In the case of “Methyl 3-benzyloxy-4-(3-isobutoxy-4-nitrobenzamido)benzoate [14ca]”, the “EMSA screening, disruption” value (c-Myc–Max(S)/DNA complex) is reported as “modest inhibitory activities”.

B1: E-box SPR oligonucleotide (dsDNA)
DNA 1: TGAAGCAGACCACGTGGTCGTCTTCA
DNA 2: TGAAGACGACCACGTGGTCTGCTTCA
B1: binds (Max(L)); binds [7].
